The source made the active and inactive calls. No cut-off for these calls is given here.
Assays:
Trypsin [1] = molecular target: T1, Trypsin (Homo sapiens, UniProt P07477+P07478+P35030); test: Inhibition of trypsin (unknown origin) pre-incubated for 30 mins before N-Boc-FSR-AMC substrate addition and measured after 30 mins; format: protein assay
Kallikrein-4 [2] = molecular target: T2, Kallikrein-4 (Homo sapiens, UniProt Q9Y5K2); test: Inhibition of N-terminal FLAG-tagged and C-terminal His tagged pro-KLK4 (unknown origin) expressed in Escherichia coli in presence of thermolysin pre-incubated for 10 mins before Boc-FSR-AMC substrate addition and measured after 20 mins by fluorescence based assay
Kallikrein-5 = molecular target: T3, Kallikrein-5 (Homo sapiens, UniProt Q9Y337); test: Inhibition of KLK5 (unknown origin) expressed in Pichia pastoris pre-incubated for 10 mins before Boc-ValProArg-AMC substrate addition and measured after 30 mins by fluorescence based assay
T3 sequence (Q9Y337 whole entry): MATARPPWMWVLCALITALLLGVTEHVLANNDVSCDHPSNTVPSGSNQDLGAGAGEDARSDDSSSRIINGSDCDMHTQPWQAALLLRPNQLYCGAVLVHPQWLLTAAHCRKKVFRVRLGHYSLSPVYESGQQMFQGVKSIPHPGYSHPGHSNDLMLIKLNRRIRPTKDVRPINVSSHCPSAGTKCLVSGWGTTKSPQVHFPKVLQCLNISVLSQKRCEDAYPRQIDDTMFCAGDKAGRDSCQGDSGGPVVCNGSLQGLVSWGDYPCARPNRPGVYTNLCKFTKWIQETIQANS

Kallikrein-7 [3] = molecular target: T4, Kallikrein-7 (Homo sapiens, UniProt P49862); test: Inhibition of KLK7 (unknown origin) expressed in Pichia pastoris pre-incubated for 10 mins before Leu-Leu-Val-Tyr-AMC substrate addition and measured after 30 mins by fluorescence based assay
Outline: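 KLK7 at 33 nM final in 100 mM phosphate, 0.01% Tween-20, pH 8.5, with inhibitor (1:3 dilutions) or 2% DMSO for 10 min at rt. Reaction started with Leu-Leu-Val-Tyr-AMC at 500 µM final. Fluorescence (ex 380/em 460) read every 60 s for 30 min. Triplicates.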
Target sequence in this assay (P49862 whole entry): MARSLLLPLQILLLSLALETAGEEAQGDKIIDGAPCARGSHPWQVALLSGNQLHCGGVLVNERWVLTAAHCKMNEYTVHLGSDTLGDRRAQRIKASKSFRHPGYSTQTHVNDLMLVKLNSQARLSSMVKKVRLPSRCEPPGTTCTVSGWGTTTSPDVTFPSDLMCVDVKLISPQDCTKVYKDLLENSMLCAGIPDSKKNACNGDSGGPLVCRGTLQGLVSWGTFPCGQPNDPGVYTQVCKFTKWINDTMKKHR

Kallikrein-8 = molecular target: T5, Kallikrein-8 (Homo sapiens, UniProt O60259); test: Inhibition of KLK8 (unknown origin) expressed in Pichia pastoris pre-incubated for 10 mins before Boc-ValProArg-AMC substrate addition and measured after 30 mins by fluorescence based assay
T5 sequence (O60259 whole entry): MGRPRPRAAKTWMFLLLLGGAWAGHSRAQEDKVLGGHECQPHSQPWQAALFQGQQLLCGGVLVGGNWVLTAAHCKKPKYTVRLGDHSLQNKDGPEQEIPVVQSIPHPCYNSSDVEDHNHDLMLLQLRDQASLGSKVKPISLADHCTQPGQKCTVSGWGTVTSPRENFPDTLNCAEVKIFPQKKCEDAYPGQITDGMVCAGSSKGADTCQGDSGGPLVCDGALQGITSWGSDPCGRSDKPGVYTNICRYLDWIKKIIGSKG

Kallikrein-13 = molecular target: T6, Kallikrein-13 (Homo sapiens, UniProt Q9UKR3); test: Inhibition of KLK13 (unknown origin) expressed in Pichia pastoris pre-incubated for 10 mins before Boc-ValProArg-AMC substrate addition and measured after 30 mins by fluorescence based assay
T6 sequence (Q9UKR3 whole entry): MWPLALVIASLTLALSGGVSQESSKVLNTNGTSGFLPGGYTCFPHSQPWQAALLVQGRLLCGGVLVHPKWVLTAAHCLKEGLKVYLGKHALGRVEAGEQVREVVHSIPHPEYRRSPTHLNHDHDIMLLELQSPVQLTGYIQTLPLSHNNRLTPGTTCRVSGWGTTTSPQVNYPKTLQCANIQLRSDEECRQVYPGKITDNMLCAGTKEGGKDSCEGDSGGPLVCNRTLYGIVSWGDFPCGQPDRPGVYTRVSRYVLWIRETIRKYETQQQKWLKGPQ

Kallikrein-14 = molecular target: T7, Kallikrein-14 (Homo sapiens, UniProt Q9P0G3); test: Inhibition of KLK14 (unknown origin) expressed in Pichia pastoris pre-incubated for 10 mins before Boc-ValProArg-AMC substrate addition and measured after 30 mins by fluorescence based assay
T7 sequence (Q9P0G3 whole entry): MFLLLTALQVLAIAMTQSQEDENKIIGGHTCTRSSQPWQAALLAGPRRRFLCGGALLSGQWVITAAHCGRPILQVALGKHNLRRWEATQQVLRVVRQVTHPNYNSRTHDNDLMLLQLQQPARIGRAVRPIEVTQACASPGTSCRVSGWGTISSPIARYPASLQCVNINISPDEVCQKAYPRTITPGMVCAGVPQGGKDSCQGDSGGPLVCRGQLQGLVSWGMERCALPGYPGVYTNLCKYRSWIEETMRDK

[4] = Stability in DMEM supplemented with 10% (v/v) fetal bovine serum at 10 uM at 37 degC assessed as half life by HPLC-MS method; format: physicochemical; settings: cattle, DMEM with 10% (v/v) fetal bovine serum
Outline: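 Compound at 10 µM (0.2% DMSO) in DMEM with 10% FBS, 2 mM L-glutamine and 1% penicillin/streptomycin, plus 10 µM triazole internal standard, held at 37 °C. Sampled hourly to 10 h, then at 24 h, by HPLC-MS in SIM mode for parent and hydrolysis product.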

[5] = molecular target: Kallikrein-5 (Homo sapiens) (UniProt Q9Y337); test: Binding affinity to KLK5 in human VCAP cells conditioned medium at 50 uM pre-incubated for 30 mins by activity-based probe based in-gel fluorescence assay; format: cell-based
[6] = molecular target: T8, Prostate-specific antigen (Homo sapiens) (UniProt P07288); test: Binding affinity to KLK3 in human LNCAP cells conditioned medium at 50 uM pre-incubated for 30 mins by activity-based probe based in-gel fluorescence assay; format: cell-based
T8 sequence (whole entry): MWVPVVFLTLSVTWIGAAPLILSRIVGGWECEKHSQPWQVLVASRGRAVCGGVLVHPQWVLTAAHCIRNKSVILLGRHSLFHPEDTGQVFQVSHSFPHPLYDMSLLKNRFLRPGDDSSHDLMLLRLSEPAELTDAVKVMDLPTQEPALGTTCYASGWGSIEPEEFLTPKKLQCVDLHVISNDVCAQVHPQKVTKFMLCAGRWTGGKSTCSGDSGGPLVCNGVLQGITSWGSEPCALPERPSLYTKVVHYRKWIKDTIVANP

Kallikrein-4 [7] = molecular target: T2, Kallikrein-4; test: Binding affinity to recombinant KLK4 (unknown origin) at 50 uM pre-incubated with conditioned medium for 30 mins by activity-based probe based in-gel fluorescence assay
Kallikrein-7 [8] = molecular target: T4, Kallikrein-7; test: Binding affinity to recombinant KLK7 (unknown origin) at 50 uM pre-incubated with conditioned medium for 30 mins by activity-based probe based in-gel fluorescence assay
Target sequence in this assay (P49862 30-253 limits assumed): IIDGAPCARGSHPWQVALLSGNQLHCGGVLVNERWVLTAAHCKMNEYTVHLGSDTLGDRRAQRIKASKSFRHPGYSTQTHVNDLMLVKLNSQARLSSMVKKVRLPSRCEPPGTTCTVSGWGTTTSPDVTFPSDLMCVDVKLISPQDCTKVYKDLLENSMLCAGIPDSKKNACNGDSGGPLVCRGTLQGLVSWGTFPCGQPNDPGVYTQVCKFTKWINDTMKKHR

Trypsin [9] = molecular target: T1, Trypsin; test: Binding affinity to recombinant trypsin (unknown origin) at 50 uM pre-incubated with conditioned medium for 30 mins by activity-based probe based in-gel fluorescence assay; format: protein assay
CAL-27 [10] = test: Effect on cell proliferation of human CAL27 cells at 100 to 500 nM incubated for 48 hrs by BrdU incorporation assay; format: ADME, cell-based; settings: cal-27, 48 h, 0.5 µM
Detroit 562 [11] = test: Effect on cell proliferation of human Detroit 562 cells at 100 to 500 nM incubated for 48 hrs by BrdU incorporation assay; format: ADME, cell-based; settings: detroit 562, 48 h, 0.5 µM
CAL-27 [12] = test: Effect on EMT switch in human CAL27 cells at 100 to 500 nM incubated for 48 hrs; format: ADME, cell-based; settings: cal-27, 48 h, 0.5 µM
Detroit 562 [13] = test: Effect on EMT switch in human Detroit 562 cells at 100 to 500 nM incubated for 48 hrs; format: ADME, cell-based; settings: detroit 562, 48 h, 0.5 µM

T2 sequence (Q9Y5K2 whole entry): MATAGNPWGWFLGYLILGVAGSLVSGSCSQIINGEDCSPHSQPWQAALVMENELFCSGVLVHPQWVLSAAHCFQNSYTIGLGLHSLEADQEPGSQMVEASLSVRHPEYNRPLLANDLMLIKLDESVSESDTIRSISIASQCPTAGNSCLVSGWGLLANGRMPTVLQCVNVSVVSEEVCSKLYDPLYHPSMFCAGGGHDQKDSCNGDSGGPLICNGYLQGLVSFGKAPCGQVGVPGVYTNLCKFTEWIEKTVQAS

IC50 (Trypsin [1]): 21 µM
IC50 (Kallikrein-4 [2]): > 200 µM
IC50 (Kallikrein-5): 1.1 µM
IC50 (Kallikrein-7 [3]): 73 µM
IC50 (Kallikrein-8): > 10 µM
IC50 (Kallikrein-13): > 10 µM
IC50 (Kallikrein-14): 10.3 µM
half-life at 10 µM [4]: 4.22 h
Activity [5]: inactive
Activity [6]: inactive
Activity (Kallikrein-4 [7]): inactive
Activity (Kallikrein-7 [8]): inactive
Activity (Trypsin [9]): inactive
SMILES: Cc1nn(-c2ccccc2)c(C)c1NC(=O)COC(=O)Cc1c(C)[nH]c2ccccc12
Activity (CAL-27 [10]): Non-Toxic
Activity (Detroit 562 [11]): Non-Toxic
Activity (CAL-27 [12]): Non-Toxic
Activity (Detroit 562 [13]): Non-Toxic

— ChEMBL document CHEMBL4196210, “Depsipeptides Featuring a Neutral P1 Are Potent Inhibitors of Kallikrein-Related Peptidase 6 with On-Target Cellular Activity” (J Med Chem, 2018)
